Experimental data taken from ChEMBL document CHEMBL1147677, “Synthesis and biological evaluation of glycosidase inhibitors: gem-difluoromethylenated nojirimycin analogues” (J Med Chem, 2006).

Experiments:
[1] = Dissociation constant, pKa of the compound; type: physicochemical
[2] = Inhibition of yeast alpha glucosidase at pH 6.8; design: species or system Saccharomyces cerevisiae
Method in brief: (§1)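 Nitrophenyl glycoside substrate hydrolysis in 0.1 M sodium phosphate, pH 6.8, 25 °C. Seven cuvettes hold a fixed inhibitor concentration and seven hold none, each across varying substrate levels. The reaction is started with diluted enzyme, and 4- or 2-nitrophenol release is followed at 400 nm for 2 min. Ki = [I]/(KM′/KM − 1) from KM with and without inhibitor.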

[3] = target: T1, Tissue alpha-L-fucosidase (Homo sapiens, UniProt P04066); test: Inhibition of human placenta alpha fucosidase at pH 6.8; method in brief: as §1
T1 sequence (P04066 whole entry): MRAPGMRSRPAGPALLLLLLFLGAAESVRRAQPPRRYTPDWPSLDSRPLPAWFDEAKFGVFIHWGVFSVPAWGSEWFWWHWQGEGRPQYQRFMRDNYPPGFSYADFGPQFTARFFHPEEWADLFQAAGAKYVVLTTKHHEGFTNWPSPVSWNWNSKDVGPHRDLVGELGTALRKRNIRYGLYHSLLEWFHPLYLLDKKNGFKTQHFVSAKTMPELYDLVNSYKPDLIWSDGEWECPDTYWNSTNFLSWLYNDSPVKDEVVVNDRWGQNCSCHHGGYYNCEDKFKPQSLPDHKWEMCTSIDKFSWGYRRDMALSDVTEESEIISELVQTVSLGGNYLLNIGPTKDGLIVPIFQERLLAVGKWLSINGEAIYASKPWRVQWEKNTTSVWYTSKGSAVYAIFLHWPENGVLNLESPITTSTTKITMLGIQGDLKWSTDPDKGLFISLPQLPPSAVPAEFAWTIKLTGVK

[4] = target: T2, Tissue alpha-L-fucosidase (Bos taurus, UniProt Q2KIM0); test: Inhibition of bovine kidney alpha fucosidase at pH 6.8; method in brief: as §1
T2 sequence (Q2KIM0 whole entry): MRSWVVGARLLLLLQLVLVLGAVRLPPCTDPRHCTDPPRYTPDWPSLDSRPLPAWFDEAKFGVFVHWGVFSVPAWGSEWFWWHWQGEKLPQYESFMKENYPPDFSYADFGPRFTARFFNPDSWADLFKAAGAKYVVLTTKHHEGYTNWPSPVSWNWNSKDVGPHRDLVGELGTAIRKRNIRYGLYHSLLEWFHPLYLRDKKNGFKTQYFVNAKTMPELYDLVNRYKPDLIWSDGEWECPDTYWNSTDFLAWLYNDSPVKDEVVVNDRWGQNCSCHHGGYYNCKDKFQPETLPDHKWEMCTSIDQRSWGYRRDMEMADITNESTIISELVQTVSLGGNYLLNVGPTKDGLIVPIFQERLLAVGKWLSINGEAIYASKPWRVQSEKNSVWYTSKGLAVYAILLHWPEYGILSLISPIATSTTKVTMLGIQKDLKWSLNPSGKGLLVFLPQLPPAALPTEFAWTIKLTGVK

[5] = target: Alpha-galactosidase (Coffea arabica, UniProt Q5DUH8); test: Inhibition of green coffee beans alpha galactosidase at pH 6.8; method in brief: as §1
Alpha-galactosidase, sequence (Q5DUH8 whole entry): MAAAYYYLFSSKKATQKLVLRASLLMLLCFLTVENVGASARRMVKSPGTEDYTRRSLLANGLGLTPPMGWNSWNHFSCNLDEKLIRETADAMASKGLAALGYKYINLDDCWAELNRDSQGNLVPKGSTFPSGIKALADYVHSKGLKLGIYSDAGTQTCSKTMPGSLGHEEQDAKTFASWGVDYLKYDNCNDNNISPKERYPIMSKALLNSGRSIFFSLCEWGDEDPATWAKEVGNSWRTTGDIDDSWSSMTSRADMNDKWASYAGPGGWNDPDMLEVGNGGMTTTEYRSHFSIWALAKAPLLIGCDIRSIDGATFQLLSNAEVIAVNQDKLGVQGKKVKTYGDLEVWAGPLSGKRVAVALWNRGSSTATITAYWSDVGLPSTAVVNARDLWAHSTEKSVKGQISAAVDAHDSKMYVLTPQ

Row | pKa [1] | Ki [2] | Ki [3] | Ki [4] | Ki [5] | SMILES
1 | 5.3 | – | – | – | – | OC[C@H]1NC[C@@H](O)[C@@H](O)C1(F)F
2 | – | > 1 mM | > 1000 µM | > 1000 µM | > 1 mM | C[C@H]1NC[C@H](O)[C@@H](O)C1(F)F
3 | – | > 1 mM | 250 µM | 570 µM | > 1 mM | C[C@@H]1NC[C@@H](O)[C@H](O)C1(F)F
